# OX1R antag-1 = antagonists of human orexin 1 receptor (OX1R); Orexin/Hypocretin receptor type 1 (Homo sapiens), O43613; OX1R-expressing cells, FRET antagonist read-out; inhibition, % at 6.6 µM; 330,000 compounds, 1.8% hits; AID 485270, 2010; in the data active = inhibition mostly above about 38%, no sharp cut-off; inactive = mostly below about 40%;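 also: 0% = agonist challenge alone and 100% = reference antagonist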
# Target sequence (O43613 whole entry, looked up): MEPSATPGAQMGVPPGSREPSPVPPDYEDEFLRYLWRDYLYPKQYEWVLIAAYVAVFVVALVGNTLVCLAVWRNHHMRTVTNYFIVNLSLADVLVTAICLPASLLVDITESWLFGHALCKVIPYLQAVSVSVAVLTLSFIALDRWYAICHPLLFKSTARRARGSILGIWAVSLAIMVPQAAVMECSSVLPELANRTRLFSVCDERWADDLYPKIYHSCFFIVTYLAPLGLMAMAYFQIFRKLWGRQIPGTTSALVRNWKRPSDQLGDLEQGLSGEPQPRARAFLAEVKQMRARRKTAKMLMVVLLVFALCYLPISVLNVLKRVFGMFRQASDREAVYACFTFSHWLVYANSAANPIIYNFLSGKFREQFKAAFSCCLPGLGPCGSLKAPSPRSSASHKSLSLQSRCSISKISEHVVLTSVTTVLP
# GalR3 antagonist = GalR3 antagonists in HEK293 cells, primary screen, cell-based, fluorescence readout; inhibition, % at 3 µM; 360,000 compounds, 0.44% hits; HEK293 GalR3-CNG cAMP membrane potential fluorescence; galR3 body fused to GalR1 C-terminus; Galanin receptor type 3 (Homo sapiens), O60755; AID 651719, 2012;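 active = inhibition above the screen-wide average plus 3 SD, cut at about 13% in these data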;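 also: forskolin and galanin both at EC90 stimulate the cells; cAMP rise reported by CNG channel membrane potential dye signal; 0% = forskolin plus galanin with DMSO and 100% = forskolin alone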
# OX1R antag-2 = OX1R (HCRTR1) antagonists, primary screen, fluorescence, CHO/OX1R cells, Fluo-8 calcium, orexin A; Orexin/Hypocretin receptor type 1 (Homo sapiens), O43613; inhibition, % at 5 µM; 330,000 compounds, 0.43% hits; Fluo-8 calcium fluorescence;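 active = inhibition above its plate's threshold, mean inhibition of all tested compounds on the plate plus 3 SD, cut at about 37% in these data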;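 also: 0% = orexin A challenge wells and 100% = SB-334867-A antagonist wells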
# CHO parental Ca = ATP-evoked calcium signal inhibitors, parental CHO, primary screen, counter-screen for OX1R antagonist project, cell-based, fluorescence, Fluo-8 calcium dye; inhibition, % at 5.6 µM; 330,000 compounds, 0.63% hits; parental CHO-K1, ATP-induced calcium, Fluo-8 fluorescence;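 active = inhibition above that plate's mean sample inhibition plus 3 SD, cut at about 26% in these data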;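 also: 0% = ATP-challenged DMSO wells and 100% = DMSO wells without ATP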
#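 Assay system: parental CHO cells; Read-out basis: percent inhibition of ATP-evoked calcium rise, normalized to controls; Benchmarks: ATP and no-ATP DMSO wells; Compound dosing: single nominal dose of 5.6 µM per compound; Signal: Fluo-8 calcium dye fluorescence; Also added: ATP as calcium-mobilizing challenge; Repeats: singlicate.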
# TAAR1 antag = human TAAR1 antagonists, primary screen, Fluo-8 calcium fluorescence, CHO RD-HGA16 cells; Trace amine-associated receptor 1 (Homo sapiens), Q96RJ0; antagonist; inhibition, % at 3 µM; 360,000 compounds, 1.5% hits; AID 624466, 2012;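 active = inhibition above a per-plate cutoff, the mean inhibition of test compounds on that plate plus 3 SD, cut at about 49% in these data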;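 also: 0% = DMSO plus EC80 beta-PEA response and 100% = DMSO alone without agonist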
#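 Material: CHO RD-HGA16 cells bearing hTAAR1; compound dosing: one-point dosing, 3 µM nominal final; schedule: dye loading 75 min at 37 °C, then 30 min room temperature; measured by: calcium fluorescence with Fluo-8; control set: vehicle and agonist controls; replication: n of 1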
# TAAR1 agonist = human TAAR1 agonists, primary screen, Fluo-8 calcium fluorescence, CHO RD-HGA16 cells; Trace amine-associated receptor 1 (Homo sapiens), Q96RJ0; AID 624467, 2012; 360,000 compounds, 0.99% hits; vehicle wells 0%, saturating PEA agonist 100%; activation, % at 3 µM;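 active = activation above the mean activation of all test compounds in the run plus 3 SD, cut at about 38% in these data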
#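 test system = CHO RD-HGA16 cells carrying human TAAR1 plus Gα16 | schedule = 17-24 h seeding, 75 min 37 °C dye, 30 min RT | compound dosing = 3 µM single concentration | control set = DMSO and PEA EC100 | replicates = n 1 | signal = Fluo-8 fluorescence, 5 s baseline then 140 s kinetic read | measure = percent activation vs PEA EC100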
# OX1R HTRF conf = OX1R (HCRTR1) antagonists, confirmation, cell-based, HTRF. AID 492964, 2010. shares compounds with OX1R antag-1. inhibition, % at 6.6 µM. 1,800 compounds, 49% hits. OX1R-expressing cells, HTRF antagonist assay; in the data active = inhibition above about 55%;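 also: CHO cells expressing OX1R stimulated with orexin A at about EC80; 0% = agonist challenge alone and 100% = reference antagonist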
# CHO-K1 HTRF cnt = signal inhibition in parental CHO-K1 cells, counter-screen for OX1R antagonist project, cell-based, HTRF; inhibition, % at 6.6 µM; 1,800 compounds, 48% hits; shares compounds with OX1R antag-1; HTRF counterscreen; in the data active = inhibition above about 17%;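 also: 0% = agonist challenge with vehicle and 100% = vehicle alone without agonist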
# * hit, by the source's call; nt = no result shown. This is a sample that favours compounds with a hit; in the whole collection about 4.2% have one here.
SMILES,OX1R antag-1,GalR3 antagonist,OX1R antag-2,CHO parental Ca,TAAR1 antag,TAAR1 agonist,OX1R HTRF conf,CHO-K1 HTRF cnt
Cc1[nH]c2ccccc2c1C(=O)COC(=O)c1ccc([N+](=O)[O-])s1,25,-4,17,13,31,9,nt,nt
CSc1nncn1/N=C/c1ccc([N+](=O)[O-])cc1,90*,-5,-1,-5,-10,15,46,46*
CC1CN(C(=O)/C=C/c2ccc([N+](=O)[O-])s2)CC(C)O1 (configuration not stated),126*,-4,-26,-34,4,0,65*,75*
Nn1c(Cc2ccccc2)nc2sc3c(c2c1=O)CCC3,2,-4,-22,-4,-33,1,nt,nt
Cc1nn2c(nc1=O)SCC(c1ccccc1)=N2,145*,-5,-15,-2,5,6,39,62*
O=C(c1cccc(Br)c1)N1CCN(C(=O)c2cccc(Br)c2)CC1,11,0,-33,-2,-10,14,nt,nt
COc1cccc(C(=O)Nc2cccc(OC(C)=O)c2)c1,8,-11,-4,-11,3,3,nt,nt
O=C(CN1CCOCC1)Nc1cc([N+](=O)[O-])ccc1Cl,79*,-2,-5,-4,-15,10,31,35*
CN(CCCC(=O)NC1CC(C)(C)NC(C)(C)C1)S(=O)(=O)c1ccc([N+](=O)[O-])cc1,79*,0,-5,-11,2,7,45,59*
O=C(Nc1cc(Sc2ccccn2)cc([N+](=O)[O-])c1)c1cccc(Cl)c1,37,-6,-1,-5,19,4,nt,nt
CC1(C)CC(NC(=O)c2cc([N+](=O)[O-])cc([N+](=O)[O-])c2)CC(C)(C)N1,98*,-4,-2,-6,-7,1,78*,78*
O=C(NCCCN1CCOCC1)c1sc2cc([N+](=O)[O-])ccc2c1Cl,93*,nt,-11,-9,nt,nt,39,56*
c1ccc(N2CCN(c3ncnc4c3oc3ccccc34)CC2)cc1,90*,-6,26,-21,49*,15,65*,-28
O=C(Cc1ccc([N+](=O)[O-])cc1)c1ccccc1,nt,-2,nt,nt,11,-1,nt,nt
COc1ccc(N=C2SC(C(=O)O)CC(=O)N2Cc2ccc(OC)c(OC)c2)cc1 (configuration not stated),9,-2,-16,4,14,1,nt,nt
O=c1[nH]c2cc([N+](=O)[O-])c(NCCO)c([N+](=O)[O-])c2[nH]1,124*,2,-19,-7,4,5,89*,96*
COc1ccc(C(=O)N/C(=C\c2ccc3c(c2)OCO3)C(=O)N2CCOCC2)cc1,20,-8,0,6,-9,0,nt,nt
NC(=O)c1ccsc1NC(=O)c1ccc2c(c1)CCCC2,79*,0,-11,-4,24,-1,66*,2
Cc1cccc(NS(=O)(=O)c2c(C)n[nH]c2C)c1,9,-9,7,4,3,0,nt,nt
CN(C)c1ccc(-c2nnc(-c3cccs3)o2)cc1,84*,-7,7,-20,11,2,88*,14
CCCOc1ccccc1Cn1c(=O)oc2ccc(C)cc21,17,-1,-12,1,12,10,nt,nt
CN(C)C(=O)CCc1ccc2c3c([nH]c2c1)[C@]1(C)[C@@H](C(=O)N2CCCCC2)C[C@H](CC(=O)NC(C)(C)C)C(=O)N1CC3,17,-3,-9,-7,-12,1,nt,nt
CC(C)[n+]1ccn(C2=C([O-])c3ccccc3C(=O)/C2=N\S(=O)(=O)c2ccccc2)c1,77*,-7,-19,-3,-11,1,69*,96*
O=C1NCCN1c1ncc([N+](=O)[O-])s1,82*,-2,-2,6,-13,1,63*,88*
COc1ccc2nc(Nc3nc(C)c(C(C)=O)s3)sc2c1,81*,-3,4,-24,0,-2,52,2
SMILES,OX1R antag-1,GalR3 antagonist,OX1R antag-2,CHO parental Ca,TAAR1 antag,TAAR1 agonist,OX1R HTRF conf,CHO-K1 HTRF cnt
O=[N+]([O-])c1ccc2c(c1)C(O)n1ncnc1S2 (configuration not stated),108*,7,2,-1,-4,4,37,48*
Cc1ccc(NC(=O)c2nc[nH]c2C(=O)NCCCCCCNC(=O)c2[nH]cnc2C(=O)Nc2ccc(C)cc2)cc1,2,-3,-8,-5,-7,3,nt,nt
Cc1ccc(NC(=O)c2cc(-c3cccs3)on2)cc1C,37,-2,-17,-6,-3,1,nt,nt
Cc1ccc(OCCOC(=O)c2c(-c3ccccc3)noc2C)cc1,12,-5,-17,0,8,4,nt,nt
O=c1cc[nH]c2ccc([N+](=O)[O-])cc12,122*,-4,1,-13,-13,2,51,61*
C[C@@H]1CN(S(=O)C(C)(C)C)[C@H](CCO)/C1=C\c1ccccc1 (some centres not stated),nt,-5,nt,nt,5,0,nt,nt
CN(Cc1ccc(Cl)s1)C(=O)CCl,1,-4,-12,-3,-35,1,nt,nt
Cc1ccc(N=CC2=C(O)CC(c3cccc(Cl)c3)CC2=O)cc1 (configuration not stated),8,0,-19,-10,-4,3,nt,nt
COc1ccc(CCNC(=O)C2=COCCO2)cc1,8,-6,5,10,10,8,nt,nt
CN(C)S(=O)(=O)c1ccc2nc(NC(=O)c3cccnc3)sc2c1,4,-3,5,-2,-6,10,nt,nt
Cc1noc(C)c1C(=O)N1CCC1(C)C(=O)NS(=O)(=O)c1ccc(Br)cc1 (configuration not stated),nt,-1,nt,nt,-14,2,nt,nt

# Screens from PubChem.
